The nature of series [1]: Lipophilicity, log P of the compound. In kind it is physicochemical. As to conditions: octanol/water. An outline of the steps: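 Log Po/w estimated by reversed-phase HPLC on a C8 column. Mobile phases were methanol with 0.25% 1-octanol and octanol-saturated water with 0.02 M MOPS and 0.15% n-decylamine, pH 7.4, at 1 mL/min. Uracil served as void marker. log k′w was obtained by linear extrapolation of retention over 60–85% methanol.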

In series [2] the target is T1, Epidermal growth factor receptor (Homo sapiens, UniProt P00533). Description: Displacement of [125I]4-(3-iodoanilino)-6,7-dimethoxyquinazoline from EGFR tyrosine kinase in human A431 cell membranes. On the set-up: species or system A-431. Background: In a radioligand displacement assay an active substance lowers the binding of a labelled ligand.
T1 sequence (P00533 whole entry): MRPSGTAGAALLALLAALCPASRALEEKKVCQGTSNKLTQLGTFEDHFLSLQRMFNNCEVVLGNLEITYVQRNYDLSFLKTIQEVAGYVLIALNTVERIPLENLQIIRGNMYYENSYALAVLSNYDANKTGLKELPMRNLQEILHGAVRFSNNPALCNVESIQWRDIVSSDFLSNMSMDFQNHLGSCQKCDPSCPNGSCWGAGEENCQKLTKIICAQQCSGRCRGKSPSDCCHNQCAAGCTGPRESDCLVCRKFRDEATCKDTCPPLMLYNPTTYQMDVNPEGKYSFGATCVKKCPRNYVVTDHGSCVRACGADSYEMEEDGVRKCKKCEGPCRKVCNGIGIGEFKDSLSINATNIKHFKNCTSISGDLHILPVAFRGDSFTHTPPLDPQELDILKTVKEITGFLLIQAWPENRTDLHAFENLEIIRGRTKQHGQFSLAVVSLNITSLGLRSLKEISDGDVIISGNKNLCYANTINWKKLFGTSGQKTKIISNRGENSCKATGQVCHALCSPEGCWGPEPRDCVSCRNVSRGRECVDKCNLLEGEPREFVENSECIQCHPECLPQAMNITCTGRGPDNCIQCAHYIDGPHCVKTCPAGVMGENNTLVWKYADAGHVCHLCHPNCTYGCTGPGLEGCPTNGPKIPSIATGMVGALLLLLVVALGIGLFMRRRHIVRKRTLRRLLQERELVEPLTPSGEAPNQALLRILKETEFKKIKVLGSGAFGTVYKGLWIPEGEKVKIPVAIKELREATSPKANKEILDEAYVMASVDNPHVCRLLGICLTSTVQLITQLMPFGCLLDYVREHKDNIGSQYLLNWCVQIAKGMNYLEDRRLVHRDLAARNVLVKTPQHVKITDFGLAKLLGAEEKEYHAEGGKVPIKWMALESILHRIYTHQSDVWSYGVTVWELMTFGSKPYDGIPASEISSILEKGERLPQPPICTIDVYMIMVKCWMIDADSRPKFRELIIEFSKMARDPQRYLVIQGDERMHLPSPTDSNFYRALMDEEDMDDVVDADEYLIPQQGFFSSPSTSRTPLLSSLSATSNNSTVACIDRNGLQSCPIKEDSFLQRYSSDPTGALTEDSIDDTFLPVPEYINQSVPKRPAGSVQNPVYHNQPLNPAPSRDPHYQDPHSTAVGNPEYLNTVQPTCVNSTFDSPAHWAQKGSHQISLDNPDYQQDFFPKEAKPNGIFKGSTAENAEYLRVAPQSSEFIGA
Series [3] has as its target T1, Epidermal growth factor receptor. Description: Inhibition of human EGFR tyrosine kinase phosphorylation expressed in mouse BaF3 cells. It is filed as functional, cell-based.
Series [4] deals with Receptor tyrosine-protein kinase erbB-2 (Homo sapiens, UniProt P04626). Description: Inhibition of human ErbB2 tyrosine kinase phosphorylation expressed in mouse BaF3 cells. In kind it is functional, cell-based.
Chain of Receptor tyrosine-protein kinase erbB-2 (P04626 whole entry): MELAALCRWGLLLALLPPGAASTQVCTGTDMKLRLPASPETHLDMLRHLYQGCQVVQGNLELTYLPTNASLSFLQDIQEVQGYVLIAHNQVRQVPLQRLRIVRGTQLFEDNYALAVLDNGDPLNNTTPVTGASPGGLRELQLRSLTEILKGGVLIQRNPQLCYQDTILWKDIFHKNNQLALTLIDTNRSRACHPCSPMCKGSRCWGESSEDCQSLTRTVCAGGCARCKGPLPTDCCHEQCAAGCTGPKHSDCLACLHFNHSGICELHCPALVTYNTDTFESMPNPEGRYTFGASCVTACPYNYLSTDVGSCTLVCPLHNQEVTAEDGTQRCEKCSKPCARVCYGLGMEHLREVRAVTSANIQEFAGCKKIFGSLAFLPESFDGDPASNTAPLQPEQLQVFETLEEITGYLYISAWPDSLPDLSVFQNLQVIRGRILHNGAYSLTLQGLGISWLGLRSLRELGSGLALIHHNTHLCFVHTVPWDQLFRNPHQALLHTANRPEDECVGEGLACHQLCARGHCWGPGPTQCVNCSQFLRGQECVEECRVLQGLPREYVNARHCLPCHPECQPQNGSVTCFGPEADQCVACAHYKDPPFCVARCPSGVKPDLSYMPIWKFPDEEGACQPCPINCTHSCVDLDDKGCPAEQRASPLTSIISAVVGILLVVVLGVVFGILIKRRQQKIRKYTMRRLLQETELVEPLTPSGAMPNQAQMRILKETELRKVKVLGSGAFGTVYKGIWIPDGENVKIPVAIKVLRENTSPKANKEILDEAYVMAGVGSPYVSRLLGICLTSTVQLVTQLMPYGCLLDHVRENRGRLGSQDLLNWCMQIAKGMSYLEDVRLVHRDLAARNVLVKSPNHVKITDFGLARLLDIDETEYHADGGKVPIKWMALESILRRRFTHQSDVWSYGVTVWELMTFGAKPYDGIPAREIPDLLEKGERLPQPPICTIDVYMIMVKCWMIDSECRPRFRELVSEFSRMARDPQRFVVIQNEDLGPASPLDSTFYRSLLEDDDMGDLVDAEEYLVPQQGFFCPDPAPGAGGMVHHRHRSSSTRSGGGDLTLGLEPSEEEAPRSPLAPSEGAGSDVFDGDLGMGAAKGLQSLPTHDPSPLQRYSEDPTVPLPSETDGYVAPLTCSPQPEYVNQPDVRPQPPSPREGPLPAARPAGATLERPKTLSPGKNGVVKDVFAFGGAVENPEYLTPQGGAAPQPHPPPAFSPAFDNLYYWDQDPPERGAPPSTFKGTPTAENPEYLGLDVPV
The target of series [5] is Receptor tyrosine-protein kinase erbB-4 (Homo sapiens, UniProt Q15303). Description: Inhibition of human ErbB4 tyrosine kinase phosphorylation expressed in human CEM/4 cells. It is filed as functional, cell-based. Put shortly: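 CEM cells expressing ErbB4, grown in RPMI with 10% heat-inactivated FBS and G418, then serum-starved 24 h at 37 °C. About 10^7 cells/mL given inhibitor at three to five concentrations for 2 h at 37 °C, chilled 20 min, then stimulated with NRG1β 100 ng/mL final for 7 min on ice. Lysate glycoproteins captured on ConA. Phosphotyrosine read by 4G10 immunoblot. IC50 read against DMSO standard curve.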
Chain of Receptor tyrosine-protein kinase erbB-4 (Q15303 whole entry): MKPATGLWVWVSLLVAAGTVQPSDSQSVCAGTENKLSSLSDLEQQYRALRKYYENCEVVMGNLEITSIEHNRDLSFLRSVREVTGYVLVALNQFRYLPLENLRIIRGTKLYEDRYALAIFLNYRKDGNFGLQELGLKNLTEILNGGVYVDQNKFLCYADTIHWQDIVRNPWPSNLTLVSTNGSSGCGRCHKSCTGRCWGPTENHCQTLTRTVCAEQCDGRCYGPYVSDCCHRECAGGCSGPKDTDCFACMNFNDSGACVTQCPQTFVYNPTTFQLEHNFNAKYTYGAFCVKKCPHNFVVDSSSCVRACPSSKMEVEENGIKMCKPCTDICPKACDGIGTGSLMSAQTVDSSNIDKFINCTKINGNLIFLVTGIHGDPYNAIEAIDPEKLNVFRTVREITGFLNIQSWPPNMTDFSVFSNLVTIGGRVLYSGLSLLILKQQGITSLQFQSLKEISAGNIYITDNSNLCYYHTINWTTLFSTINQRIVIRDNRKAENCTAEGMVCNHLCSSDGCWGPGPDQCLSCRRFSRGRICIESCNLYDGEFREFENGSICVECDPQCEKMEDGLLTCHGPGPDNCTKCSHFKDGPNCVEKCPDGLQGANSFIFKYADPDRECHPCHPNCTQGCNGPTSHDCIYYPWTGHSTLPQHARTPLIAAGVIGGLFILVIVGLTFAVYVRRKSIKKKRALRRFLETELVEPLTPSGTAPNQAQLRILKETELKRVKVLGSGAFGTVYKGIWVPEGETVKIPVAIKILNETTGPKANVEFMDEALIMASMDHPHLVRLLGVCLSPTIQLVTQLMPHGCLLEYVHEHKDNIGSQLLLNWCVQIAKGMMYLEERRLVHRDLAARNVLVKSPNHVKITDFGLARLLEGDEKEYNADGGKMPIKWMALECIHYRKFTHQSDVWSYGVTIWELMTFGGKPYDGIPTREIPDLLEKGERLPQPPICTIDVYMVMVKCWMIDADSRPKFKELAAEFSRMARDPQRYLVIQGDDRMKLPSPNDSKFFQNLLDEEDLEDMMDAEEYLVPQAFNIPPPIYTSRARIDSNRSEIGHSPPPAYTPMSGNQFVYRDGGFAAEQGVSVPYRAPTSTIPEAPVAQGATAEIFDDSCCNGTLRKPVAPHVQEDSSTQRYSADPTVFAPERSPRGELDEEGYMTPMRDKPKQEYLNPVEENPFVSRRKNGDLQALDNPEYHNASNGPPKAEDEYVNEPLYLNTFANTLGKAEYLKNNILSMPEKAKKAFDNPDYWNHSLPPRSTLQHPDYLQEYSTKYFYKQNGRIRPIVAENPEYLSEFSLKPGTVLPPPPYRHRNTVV

As usually defined, the logP is a log measure of how a compound divides between an organic and an aqueous phase. Low values mean lower lipophilicity, high ones higher lipophilicity. As usually defined, the IC50 is the point on the concentration scale where inhibition reaches its midpoint. A high value points to weaker potency in that assay.

Take `COc1cc2ncnc(Nc3ccc(F)cc3)c2cc1OC`: in series [1], the logP was 2.87. Also, the results for the IC50 in series [2] and in series [3] were 51 nM and 19.1 nM, respectively.

In series [1], `CCOc1cc2ncnc(Nc3cc(F)cc(C(F)(F)F)c3)c2cc1OCC` gave a logP of 5.49. Also, the IC50 in series [2] is 8.95 nM; in series [3] it was more than 50 nM.

The compound `COc1cc2ncnc(Nc3cc(F)cc(C(F)(F)F)c3)c2cc1OC` gave a lipophilicity (logP) in series [1] of 4.66. For the same compound, the IC50 in series [2] was found to be 20 nM; in series [3], 19.1 nM.

In turn, `CCOc1cc2ncnc(NCc3ccc(F)cc3)c2cc1OCC` yielded a logP in series [1] of 3.78. For the same compound, the concentration for half-maximal inhibition (IC50) was 17 nM in series [2], 6.6 nM in series [3], 231 nM in series [4] and more than 100 nM in series [5].

In the case of `COc1cc2ncnc(NCc3ccc(F)cc3)c2cc1OC`, the logP in series [1] came to 3.02.

Compound `CCOc1cc2ncnc(Nc3ccccc3F)c2cc1OCC` yielded a logP in series [1] of 3.02. In addition, the IC50 in series [2] worked out at 9.31 nM; in series [3], 15.8 nM.

In turn, `CCOc1cc2ncnc(Nc3ccc(F)cc3)c2cc1OCC` came in with a logP in series [1] of 3.73. The IC50 in series [2] came to 16 nM; in series [3] it was 23.1 nM.

On to `COc1cc2ncnc(Nc3cccc(Br)c3)c2cc1OC`, for which, in series [1], the logP was found to be 3.49. In series [5], this compound registered an IC50 of 49 nM.

As for `CCOc1cc2ncnc(Nc3cccc(Br)c3)c2cc1OCC`, the logP in series [1] was determined as 4.4. Also, the 50% inhibitory concentration (IC50) was found to be 0.41 nM in series [2], 3.2 nM in series [3], 215 nM in series [4] and 50 nM in series [5].

`CCOc1cc2ncnc(Nc3cccc(F)c3)c2cc1OCC`: the log partition coefficient (logP) in series [1] was 3.71. Besides, the IC50 is 8.17 nM in series [2] and 6.5 nM in series [3].

`CCOc1cc2ncnc(Nc3cccc(I)c3)c2cc1OCC` displayed a logP in series [1] of 4.62. The IC50 was 0.64 nM in series [2], 4.6 nM in series [3], 69 nM in series [4] and 59 nM in series [5].

Compound `COc1cc2ncnc(Nc3cccc(I)c3)c2cc1OC` registered a logP in series [1] of 3.65. The values for the IC50 in series [2] and in series [3] were 1.05 nM and 6.4 nM, respectively.

For the compound `COc1cc2ncnc(Nc3ccccc3F)c2cc1OC`, in series [1], the logP was 2.2. Further, the results for the IC50 in series [2] and in series [3] were 32.2 nM and 12.8 nM, respectively.

With `CCOc1cc2ncnc(Nc3cccc(Cl)c3)c2cc1OCC`, in series [1], the logP turned out to be 4.31. Also, the IC50 stood at 0.38 nM in series [2] and 1.2 nM in series [3].

Regarding `COc1cc2ncnc(Nc3cccc(Cl)c3)c2cc1OC`, the logP in series [1] was determined as 3.51.

The compound `COc1cc2ncnc(Nc3cccc(F)c3)c2cc1OC` gave a logP in series [1] of 2.96.

Values taken from ChEMBL document CHEMBL1140296, “Anilinodialkoxyquinazolines: screening epidermal growth factor receptor tyrosine kinase inhibitors for potential tumor imaging probes” (J Med Chem, 2005).
